Assay results taken from ChEMBL document CHEMBL1132696, “Design of antineoplastic agents based on the "2-phenylnaphthalene-type" structural pattern. 4. Synthesis and biological activity of 2-chloro-3-(substituted phenoxy)-1, 4-naphthoquinones and related 5,8-dihydroxy-1,4-naphthoquinones” (J Med Chem, 1999).

Legend:
HL-60 = assay: Cytotoxicity in HL-60 (human leukemia) cell line.; type: functional, cell-based
SCLC = assay: Cytotoxicity in SCLC (human lung carcinoma) cell line.; type: functional, cell-based
NCI = assay: Complete inhibition of cell growth of 60-human tumor cell line detected by National Cancer Institute.; type: functional, cell-based; conditions: read-out: Log IC50 (converted)
Summary of the method: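 National Cancer Institute preclinical 60 human tumour cell line drug discovery screen. Read-out is the log IC₅₀ (M) at which complete inhibition of cell growth is detected in at least one cell line. Scored qualitatively: +++ at -7.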

[1] = target: DNA topoisomerase II (Homo sapiens) (UniProt P11388+Q02880); assay: Relative activity to induce mammalian DNA topoisomerase II-mediated DNA cleavage; type: functional

`COc1cc(OC)cc(OC2=C(Cl)C(=O)c3c(O)ccc(O)c3C2=O)c1` was tested, and the IC50 (HL-60) was 70 nM, the IC50 (SCLC) was 750 nM and the concentration for complete growth inhibition (NCI) was 1000 nM. For the same compound, the Activity [1] was 50.
Work on `COc1c(Cl)c(Cl)c(OC)c2c1C(=O)C=CC2=O` yielded an IC50 (HL-60) of 1000 nM, an IC50 (SCLC) of 750 nM and an Activity [1] of 10.
With `COc1cccc(OC2=C(Oc3cccc(OC)c3)C(=O)c3c(OC)ccc(OC)c3C2=O)c1` the IC50 (HL-60) was 160 nM, the IC50 (SCLC) was 1000 nM and the concentration for complete growth inhibition (NCI) was 100 nM. It also gave an Activity [1] of 0.
`COc1cccc(OC2=C(Cl)C(=O)c3c(O)ccc(O)c3C2=O)c1` showed an IC50 (HL-60) of 200 nM, an IC50 (SCLC) of 500 nM and a concentration for complete growth inhibition (NCI) of 1000 nM. The Activity [1] was 800.
`COc1ccc2c3c(oc2c1)C(=O)c1c(OC)ccc(OC)c1C3=O` was tested, and the IC50 (HL-60) was 14500 nM, the IC50 (SCLC) was 1000 nM and the Activity [1] was 2.
In the case of `Cc1ccc[n+](C2=C([O-])C(=O)c3c(O)ccc(O)c3C2=O)c1`, the IC50 (HL-60) is reported as 30000 nM, the IC50 (SCLC) is reported as over 10000 nM and the Activity [1] is reported as 0.5.
`O=C1C=CC(=O)c2c(O)c(Oc3ccccc3)c(Oc3ccccc3)c(O)c21` gave an IC50 (HL-60) of 130 nM, an IC50 (SCLC) of 100 nM and a concentration for complete growth inhibition (NCI) of 100 nM. The Activity [1] was 500.
In the case of `O=C1C(Cl)=C(Oc2cc(O)cc(O)c2)C(=O)c2c(O)ccc(O)c21`, the IC50 (HL-60) is reported as 250 nM, the IC50 (SCLC) is reported as 500 nM and the concentration for complete growth inhibition (NCI) is reported as 1000 nM. It also gave an Activity [1] of 200.
With `COc1cccc(OC2=C(Cl)C(=O)c3c(OC)ccc(OC)c3C2=O)c1` the IC50 (HL-60) was 440 nM, the IC50 (SCLC) was 2000 nM and the concentration for complete growth inhibition (NCI) was 1000 nM. The Activity [1] was 20.
`COc1cc(OC)cc(OC2=C(Cl)C(=O)c3c(OC)ccc(OC)c3C2=O)c1` was tested, and the IC50 (HL-60) was 120 nM, the IC50 (SCLC) was 2000 nM and the concentration for complete growth inhibition (NCI) was 1000 nM. It also gave an Activity [1] of 100.
`COc1ccc(OC)c2c1C(=O)C(Cl)=C(Oc1cccc(O)c1)C2=O` gave an IC50 (HL-60) of 67 nM, an IC50 (SCLC) of 300 nM and a concentration for complete growth inhibition (NCI) of 1000 nM. The Activity [1] was 10.
Compound `COc1cc(OC)c2c3c(oc2c1)C(=O)c1c(OC)ccc(OC)c1C3=O` has an IC50 (HL-60) of 128000 nM, an IC50 (SCLC) of over 10000 nM and a concentration for complete growth inhibition (NCI) of 10000 nM. For the same compound, the Activity [1] was 2.
For `O=C1c2oc3cc(O)cc(O)c3c2C(=O)c2c(O)ccc(O)c21`, the IC50 (HL-60) was 390 nM, the IC50 (SCLC) was 1500 nM and the concentration for complete growth inhibition (NCI) was 100 nM. It also gave an Activity [1] of 2000.
With `O=C1C=CC(=O)c2c(O)c(Cl)c(Cl)c(O)c21` the IC50 (HL-60) was 49 nM and the IC50 (SCLC) was 300 nM.
Work on `O=C1c2ccccc2C(=O)c2c1oc1cc(O)cc(O)c21` yielded an IC50 (SCLC) of 1030 nM, a concentration for complete growth inhibition (NCI) of 1000 nM and an Activity [1] of over 100000.
In the case of `COc1ccc(OC)c2c1C(=O)C(Cl)=C(Cl)C2=O`, the IC50 (HL-60) is reported as 220 nM, the IC50 (SCLC) is reported as 1000 nM and the Activity [1] is reported as 200.
For `COc1cccc(OC2=C(Cl)C(=O)c3c(OC(C)=O)ccc(OC(C)=O)c3C2=O)c1`, the IC50 (HL-60) was 200 nM, the IC50 (SCLC) was 5000 nM and the concentration for complete growth inhibition (NCI) was 1000 nM. The Activity [1] was 200.
`O=C1C(Cl)=C(Oc2cccc(O)c2)C(=O)c2c(O)ccc(O)c21` gave an IC50 (HL-60) of 160 nM, an IC50 (SCLC) of 450 nM and a concentration for complete growth inhibition (NCI) of 1000 nM. The Activity [1] was 100.
`O=C1C=CC(=O)c2c(O)c(Oc3ccccc3)c(Cl)c(O)c21` showed an IC50 (HL-60) of 220 nM, an IC50 (SCLC) of 250 nM and a concentration for complete growth inhibition (NCI) of 100 nM. It also gave an Activity [1] of 4000.
`COc1cc(OC)cc(OC2=C(Cl)C(=O)c3c(OC(C)=O)ccc(OC(C)=O)c3C2=O)c1` showed an IC50 (HL-60) of 500 nM, an IC50 (SCLC) of 1100 nM and a concentration for complete growth inhibition (NCI) of 1000 nM. For the same compound, the Activity [1] was 50.
